The results in this text go back to ChEMBL document CHEMBL1137338, “Effects of substitution on 9-(3-bromo-4-fluorophenyl)-5,9-dihydro-3H,4H-2,6-dioxa-4- azacyclopenta[b]naphthalene-1,8-dione, a dihydropyridine ATP-sensitive potassium channel opener” (J Med Chem, 2006).

This assay has as its target Sulfonylurea receptor 2, Kir6.2 (Homo sapiens, UniProt O60706+Q14654). As to the kind of experiment: Ability to open human urinary bladder Kir6.2 channel containing SUR2B in Ltk cells by FLIPR assay. In kind it is functional, cell-based. In a few lines: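 Ltk- cells stably transfected with the Kir6.2/SUR2B exon 17- splice variant. Membrane potential was followed with DiBAC dye in a 96-well cell-based kinetic fluorescence (FLIPR) assay. The highest concentration tested was 10 µM. Each compound's maximal fluorescence response was expressed as % of the response to the reference opener.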

Sequence of Sulfonylurea receptor 2, Kir6.2 (Q14654 whole entry, canonical isoform): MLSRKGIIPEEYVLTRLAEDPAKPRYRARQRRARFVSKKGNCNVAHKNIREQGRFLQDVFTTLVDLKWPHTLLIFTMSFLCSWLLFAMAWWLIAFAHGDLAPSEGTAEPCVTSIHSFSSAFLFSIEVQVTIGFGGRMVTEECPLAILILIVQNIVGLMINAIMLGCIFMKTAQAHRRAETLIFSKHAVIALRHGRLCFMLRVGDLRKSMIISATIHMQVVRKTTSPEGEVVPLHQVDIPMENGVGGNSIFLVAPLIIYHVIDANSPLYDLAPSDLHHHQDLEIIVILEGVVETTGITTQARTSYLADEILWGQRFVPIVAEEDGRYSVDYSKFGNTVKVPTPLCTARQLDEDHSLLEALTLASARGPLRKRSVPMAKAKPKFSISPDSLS
Sequence of Sulfonylurea receptor 2, Kir6.2 (O60706 whole entry, canonical isoform): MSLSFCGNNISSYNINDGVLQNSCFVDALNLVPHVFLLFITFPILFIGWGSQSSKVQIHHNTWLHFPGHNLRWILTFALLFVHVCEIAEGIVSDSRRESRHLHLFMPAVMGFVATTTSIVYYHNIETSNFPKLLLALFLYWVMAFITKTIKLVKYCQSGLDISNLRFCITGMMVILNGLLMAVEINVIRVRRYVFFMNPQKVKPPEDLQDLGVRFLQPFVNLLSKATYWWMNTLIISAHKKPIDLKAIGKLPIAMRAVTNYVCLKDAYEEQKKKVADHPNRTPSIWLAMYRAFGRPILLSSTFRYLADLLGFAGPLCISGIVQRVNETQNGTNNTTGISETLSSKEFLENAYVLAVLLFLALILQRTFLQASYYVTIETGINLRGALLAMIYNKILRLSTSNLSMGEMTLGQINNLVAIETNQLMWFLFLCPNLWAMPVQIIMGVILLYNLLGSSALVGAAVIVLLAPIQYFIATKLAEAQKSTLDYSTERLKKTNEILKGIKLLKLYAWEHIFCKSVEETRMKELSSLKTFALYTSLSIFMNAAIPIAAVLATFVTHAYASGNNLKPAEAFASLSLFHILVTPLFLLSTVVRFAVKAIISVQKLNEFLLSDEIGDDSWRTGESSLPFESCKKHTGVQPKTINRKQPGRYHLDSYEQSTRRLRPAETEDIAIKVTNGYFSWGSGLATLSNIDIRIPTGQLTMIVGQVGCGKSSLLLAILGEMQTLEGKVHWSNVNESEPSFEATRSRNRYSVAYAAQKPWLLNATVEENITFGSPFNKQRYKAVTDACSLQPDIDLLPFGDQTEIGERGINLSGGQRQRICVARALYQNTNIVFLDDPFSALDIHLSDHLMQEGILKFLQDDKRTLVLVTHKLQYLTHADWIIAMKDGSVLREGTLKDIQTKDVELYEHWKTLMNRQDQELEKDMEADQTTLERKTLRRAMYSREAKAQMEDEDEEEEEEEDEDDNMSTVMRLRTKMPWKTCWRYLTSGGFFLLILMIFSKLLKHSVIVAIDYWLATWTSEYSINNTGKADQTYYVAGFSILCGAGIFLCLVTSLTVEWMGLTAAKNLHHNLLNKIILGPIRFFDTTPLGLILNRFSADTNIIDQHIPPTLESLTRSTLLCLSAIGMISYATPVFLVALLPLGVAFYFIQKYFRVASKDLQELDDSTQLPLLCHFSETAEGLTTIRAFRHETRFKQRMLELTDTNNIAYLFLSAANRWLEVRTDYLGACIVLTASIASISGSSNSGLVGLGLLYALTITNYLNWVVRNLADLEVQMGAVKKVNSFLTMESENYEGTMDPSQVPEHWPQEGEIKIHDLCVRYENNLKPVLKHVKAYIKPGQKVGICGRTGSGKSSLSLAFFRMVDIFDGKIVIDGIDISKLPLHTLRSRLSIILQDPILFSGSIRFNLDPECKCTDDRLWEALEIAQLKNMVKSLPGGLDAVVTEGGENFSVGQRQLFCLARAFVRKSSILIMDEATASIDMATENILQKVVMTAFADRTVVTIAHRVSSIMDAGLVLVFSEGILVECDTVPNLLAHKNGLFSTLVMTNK

As a reminder, the EC50 is the concentration giving half of the maximal effect. The low end stands for greater potency, the high end for weaker potency. Compound `CC[C@H]1OC(O)=C2C1=NC1=C(C(=O)C(C)(C)OC1)[C@H]2c1ccc(F)c(Br)c1` (stereo in doubt; 36b) showed an EC50 of 550 nM.

Take `CCCCC[C@H]1OC(O)=C2C1=NC1=C(C(=O)COC1)[C@H]2c1ccc(F)c(Br)c1` (relative stereo): the EC50 was > 10000 nM.

The compound `CCC[C@H]1OC(O)=C2C1=NC1=C(C(=O)COC1)[C@H]2c1ccc(Cl)c(Br)c1` (stereo in doubt; 43b) gave an EC50 of 151 nM. This lies in the sub-micromolar range.

Regarding `CCC[C@H]1OC(O)=C2C1=NC1=C(C(=O)COC1)[C@H]2c1ccc(Br)c(Cl)c1` (racemic), the response was half-maximal at 427 nM (EC50).

`CCC[C@H]1OC(O)=C2C1=NC1=C(C(=O)COC1)[C@H]2c1ccc(F)c(I)c1` (stereo in doubt; 41a): the midpoint of the response, the EC50, lay at 1950 nM.

In the case of `C[C@H]1OC(O)=C2C1=NC1=C(C(=O)COC1)[C@H]2c1ccc(F)c(Br)c1` (racemic), the midpoint of the response, the EC50, lay at 1000 nM.

The compound `CC[C@H]1OCC(O)=C2C1=NC1=C(C(=O)COC1)[C@H]2c1ccc(F)c(I)c1` (racemic) gave an EC50 of 12000 nM.

As for `CC[C@H]1C2=C(C(=O)N1C)[C@H](c1ccc(F)c(Br)c1)C1=C(O)COCC1=N2` (relative stereo), the EC50 was > 10000 nM.

`CC[C@H]1OCC(O)=C2C1=NC1=C(C(=O)COC1)[C@H]2c1ccc(F)c(I)c1` (stereo in doubt; 73b) gave an EC50 of 2950 nM.

Regarding `CC(C)C[C@H]1OC(O)=C2C1=NC1=C(C(=O)COC1)[C@H]2c1ccc(F)c(Br)c1` (racemic), the EC50 was > 10000 nM.

On to `CC[C@@H]1OCC2=C(C1=O)[C@@H](c1ccc(F)c(Br)c1)C1=C(O)OCC1=N2` (racemic), for which the EC50 was > 10000 nM.

Turning to `CCC[C@H]1OC(O)=C2C1=NC1=C(C(=O)COC1)[C@H]2c1ccc(F)c(Cl)c1` (stereo in doubt; 39a), a half-maximal effect (EC50) was put at 3390 nM.

As to `CC[C@H]1OC(O)=C2C1=NC1=C(C(=O)COC1(C)C)[C@H]2c1ccc(F)c(Br)c1` (stereo in doubt; 38a), a half-maximal effect (EC50) was put at 1580 nM.

For `CC[C@@H]1OC(O)=C2C1=NC1=C(C(=O)COC1)[C@H]2c1ccc(F)c(Br)c1` (racemic), the midpoint of the response, the EC50, lay at 35.5 nM.

`CC[C@H]1OCC(O)=C2C1=NC1=C(C(=O)COC1)[C@H]2c1ccc(F)c(Cl)c1` (stereo in doubt; 72a) gave an EC50 of 3630 nM.

As for `CCCC[C@H]1OC(O)=C2C1=NC1=C(C(=O)COC1)[C@H]2c1ccc(F)c(Br)c1` (stereo in doubt; 29a), the EC50 is 5130 nM. The EC50 values of the last two compounds are within 1.5-fold of each other.

`CC[C@H]1OCC(O)=C2C1=NC1=C(C(=O)COC1)[C@H]2c1ccc(Cl)c(Br)c1` (stereo in doubt; 75b) had an EC50 of 5500 nM.

`CC1(C)OCC2=C(C1=O)C(c1ccc(F)c(Br)c1)C1=C(O)OCC1=N2` (single isomer, unassigned; (+)) had an EC50 of 26.9 nM.

Consider `CC[C@@H]1OCC(O)=C2C1=NC1=C(C(=O)COC1)[C@H]2c1ccc(F)c(Br)c1` (stereo in doubt; 70b), for which the midpoint of the response, the EC50, lay at 20 nM.

In turn, `CC[C@H]1OC(O)=C2C1=NC1=C(C(=O)COC1(C)C)[C@H]2c1ccc(F)c(Br)c1` (racemic) showed an EC50 of 3470 nM. Compared with the last compound, the EC50 is about 170-fold higher.

`CC[C@@H]1OC(O)=C2C1=NC1=C(C(=O)COC1)[C@H]2c1ccc(F)c(Br)c1` (stereo in doubt; 20a) had an EC50 of 3.89 nM.

`CC[C@H]1OCC(O)=C2C1=NC1=C(C(=O)COC1)[C@H]2c1ccc(C)c(Br)c1` (stereo in doubt; 78b): the EC50 was 5620 nM.

With `CC[C@H]1OC(O)=C2C1=NC1=C(C(=O)C(C)(C)OC1)[C@H]2c1ccc(F)c(Br)c1` (racemic), a half-maximal response (EC50) required 282 nM.

Take `CCC[C@H]1OC(O)=C2C1=NC1=C(C(=O)COC1)[C@H]2c1ccc(Br)c(Br)c1` (racemic): the EC50 is 331 nM.

`C[C@@H]1OC(O)=C2C1=NC1=C(C(=O)COC1)[C@H]2c1ccc(F)c(Br)c1` (racemic) showed an EC50 of 5.5 nM.

The compound `CC[C@H]1OCC(O)=C2C1=NC1=C(C(=O)COC1)[C@H]2c1ccc(Br)c(Cl)c1` (stereo in doubt; 76a) had an EC50 of 1620 nM.

`CC[C@H]1OCC(O)=C2C1=NC1=C(C(=O)COC1)[C@H]2c1ccc(Br)c(Br)c1` (stereo in doubt; 77b) had an EC50 of 427 nM.

In the case of `CCC[C@H]1OC(O)=C2C1=NC1=C(C(=O)COC1)[C@H]2c1ccc(Br)c(Br)c1` (stereo in doubt; 45b), a half-maximal response (EC50) required 126 nM.

Regarding `CC1(C)OCC2=C(C1=O)C(c1ccc(F)c(Br)c1)C1=C(O)OCC1=N2` (stereo in doubt; 9b), the EC50 is 2820 nM.

On to `C[C@@H]1OCC2=C(C1=O)[C@@H](c1ccc(F)c(Br)c1)C1=C(O)OCC1=N2` (racemic), for which the EC50 was 501 nM. Compared with the last compound, the EC50 is about 5.6-fold lower.

In the case of `O=C1COCC2=C1C(c1ccc(F)c(Br)c1)C1=C(O)OCC1=N2` (stereo in doubt; 6), a half-maximal response (EC50) required 45.7 nM. This EC50 lies about 11-fold lower than the previous one.

Consider `C[C@H]1OC(O)=C2C1=NC1=C(C(=O)COC1)[C@H]2c1ccc(F)c(Br)c1` (stereo in doubt; 18b), for which the EC50 was 257 nM.

In the case of `CC[C@@H]1OC(O)=C2C1=NC1=C(C(=O)COC1)[C@H]2c1ccc(F)c(Br)c1` (stereo in doubt; 20b), the EC50 is 145 nM.

In turn, `CC1(C)OCC2=C(C1=O)C(c1ccc(F)c(Br)c1)C1=C(O)OCC1=N2` (stereo in doubt; 9) showed an EC50 of 24 nM. This EC50 is about 6-fold lower than that of the compound before.

As to `CC[C@H]1OCC(O)=C2C1=NC1=C(C(=O)COC1)[C@H]2c1ccc(Br)c(Cl)c1` (racemic), the EC50 was 1000 nM. This EC50 lies about 42-fold higher than the previous one.

Compound `CCC[C@H]1OC(O)=C2C1=NC1=C(C(=O)COC1)[C@H]2c1ccc(Cl)c(Br)c1` (racemic) gave an EC50 of 174 nM.

The compound `CC(C)C[C@H]1OC(O)=C2C1=NC1=C(C(=O)COC1)[C@H]2c1ccc(F)c(Br)c1` (stereo in doubt; 31a) showed an EC50 of 2510 nM. Against the preceding compound, the EC50 is about 14-fold higher.

As for `CCC[C@H]1OC(O)=C2C1=NC1=C(C(=O)COC1)[C@H]2c1ccc(Cl)c(Br)c1` (stereo in doubt; 43a), the EC50 was 813 nM.

Consider `CC[C@H]1OC(O)=C2C1=NC1=C(C(=O)C(C)(C)OC1)[C@H]2c1ccc(F)c(Br)c1` (stereo in doubt; 36a), for which the EC50 is 437 nM.

As for `C[C@@H]1OCC2=C(C1=O)[C@@H](c1ccc(F)c(Br)c1)C1=C(O)OCC1=N2` (stereo in doubt; 7a), a half-maximal response (EC50) required 174 nM.

On to `CC(C)[C@H]1OC(O)=C2C1=NC1=C(C(=O)COC1)[C@H]2c1ccc(F)c(Br)c1` (relative stereo), for which the EC50 was > 10000 nM.

In the case of `CCC[C@H]1OC(O)=C2C1=NC1=C(C(=O)COC1)[C@H]2c1ccc(Br)c(Cl)c1` (stereo in doubt; 44a), the EC50 is 1050 nM.

`CC[C@H]1OCC(O)=C2C1=NC1=C(C(=O)COC1)[C@H]2c1ccc(Br)c(Br)c1` (stereo in doubt; 77a) gave an EC50 of 309 nM.

Take `CC[C@H]1OCC(O)=C2C1=NC1=C(C(=O)COC1)[C@H]2c1ccc(F)c(Cl)c1` (stereo in doubt; 72b): the EC50 is > 10000 nM.

Compound `CCCC[C@H]1OC(O)=C2C1=NC1=C(C(=O)COC1)[C@H]2c1ccc(F)c(Br)c1` (racemic) gave an EC50 of 2190 nM.

`CCC[C@H]1OC(O)=C2C1=NC1=C(C(=O)COC1)[C@H]2c1ccc(C)c(Br)c1` (stereo in doubt; 46b) had an EC50 of 219 nM.

The compound `C[C@@H]1OCC2=C(C1=O)[C@H](c1ccc(F)c(Br)c1)C1=C(O)OCC1=N2` (stereo in doubt; 8a) had an EC50 of 72.4 nM. Against the preceding compound, the EC50 is about 3-fold lower.

Regarding `CC[C@H]1OC(O)=C2C1=NC1=C(C(=O)COC1(C)C)[C@H]2c1ccc(F)c(Br)c1` (stereo in doubt; 38b), the EC50 is > 10000 nM.
